Data reported in ChEMBL document CHEMBL5653631, “A Potent and Selective ULK1 Inhibitor Suppresses Autophagy and Sensitizes Cancer Cells to Nutrient Stress” (iScience, 2018).

Tests used:
[1] = molecular target: Ephrin type-A receptor 5 (Homo sapiens) (UniProt P54756); test: Inhibition of human recombinant EphA5 at 40 nM related to control ULK1
[2] = molecular target: RAC-alpha serine/threonine-protein kinase (Homo sapiens) (UniProt P31749); test: Inhibition of human recombinant AKT1 at 15 nM related to control ULK1
RAC-alpha serine/threonine-protein kinase (Homo sapiens), sequence (P31749 whole entry): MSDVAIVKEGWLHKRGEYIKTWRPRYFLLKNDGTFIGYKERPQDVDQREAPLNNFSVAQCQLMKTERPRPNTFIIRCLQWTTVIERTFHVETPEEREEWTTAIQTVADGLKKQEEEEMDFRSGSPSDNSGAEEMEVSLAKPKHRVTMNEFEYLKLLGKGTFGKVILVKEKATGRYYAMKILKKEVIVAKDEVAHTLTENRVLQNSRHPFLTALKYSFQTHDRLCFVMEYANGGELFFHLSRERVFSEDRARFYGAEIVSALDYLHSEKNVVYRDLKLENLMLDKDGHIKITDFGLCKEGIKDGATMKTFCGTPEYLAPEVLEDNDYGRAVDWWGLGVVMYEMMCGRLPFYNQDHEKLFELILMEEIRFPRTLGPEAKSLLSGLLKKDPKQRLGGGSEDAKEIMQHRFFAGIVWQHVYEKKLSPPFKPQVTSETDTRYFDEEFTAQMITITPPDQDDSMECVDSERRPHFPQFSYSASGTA

[3] = molecular target: T1, Testis-specific serine/threonine-protein kinase 3 (Homo sapiens) (UniProt Q96PN8); test: Inhibition of human recombinant TSSK3 at 15 nM in presence of ATP by radiometric assay relative to control
T1 sequence (whole entry): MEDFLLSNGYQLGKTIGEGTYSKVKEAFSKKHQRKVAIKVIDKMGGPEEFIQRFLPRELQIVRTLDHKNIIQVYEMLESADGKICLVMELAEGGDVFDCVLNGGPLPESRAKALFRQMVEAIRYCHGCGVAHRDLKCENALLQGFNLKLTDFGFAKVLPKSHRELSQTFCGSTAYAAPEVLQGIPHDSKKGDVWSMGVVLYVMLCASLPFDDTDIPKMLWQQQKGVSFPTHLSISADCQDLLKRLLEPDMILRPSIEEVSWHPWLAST

[4] = molecular target: Activated CDC42 kinase 1 (Homo sapiens) (UniProt Q07912); test: Inhibition of human recombinant ACK at 15 nM in presence of ATP by radiometric assay relative to control
Activated CDC42 kinase 1 (Homo sapiens), sequence (Q07912 whole entry, looked up): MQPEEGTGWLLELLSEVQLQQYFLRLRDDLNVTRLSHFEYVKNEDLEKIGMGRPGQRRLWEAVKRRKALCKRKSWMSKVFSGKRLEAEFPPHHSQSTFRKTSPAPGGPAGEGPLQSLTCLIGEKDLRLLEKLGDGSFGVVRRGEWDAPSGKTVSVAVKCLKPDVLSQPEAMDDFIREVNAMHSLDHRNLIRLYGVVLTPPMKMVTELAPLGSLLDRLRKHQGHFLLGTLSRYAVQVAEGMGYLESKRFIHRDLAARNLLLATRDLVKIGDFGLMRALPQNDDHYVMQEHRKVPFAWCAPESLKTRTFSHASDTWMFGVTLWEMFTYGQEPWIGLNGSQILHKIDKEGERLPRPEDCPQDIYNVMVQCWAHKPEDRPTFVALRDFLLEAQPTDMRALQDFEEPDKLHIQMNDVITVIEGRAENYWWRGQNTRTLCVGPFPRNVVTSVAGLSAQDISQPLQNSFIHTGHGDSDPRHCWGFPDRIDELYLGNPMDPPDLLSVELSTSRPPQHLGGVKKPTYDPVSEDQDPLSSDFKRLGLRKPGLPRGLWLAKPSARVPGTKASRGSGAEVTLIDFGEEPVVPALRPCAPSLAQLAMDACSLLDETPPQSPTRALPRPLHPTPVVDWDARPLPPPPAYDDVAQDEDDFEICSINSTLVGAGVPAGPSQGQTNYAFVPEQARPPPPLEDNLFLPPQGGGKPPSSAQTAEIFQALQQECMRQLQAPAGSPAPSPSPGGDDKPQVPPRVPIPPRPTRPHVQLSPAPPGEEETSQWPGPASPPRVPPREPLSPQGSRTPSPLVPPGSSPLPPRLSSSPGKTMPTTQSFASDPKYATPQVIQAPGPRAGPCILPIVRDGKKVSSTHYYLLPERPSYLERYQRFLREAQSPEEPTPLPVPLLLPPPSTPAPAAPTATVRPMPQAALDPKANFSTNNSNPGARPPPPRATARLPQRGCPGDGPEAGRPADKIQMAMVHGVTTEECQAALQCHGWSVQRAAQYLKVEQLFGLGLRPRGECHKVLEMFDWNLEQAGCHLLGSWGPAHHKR
How it was run: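 Panel of 327 recombinant human kinases in radiometric activity assays, each screened in duplicate at a single inhibitor concentration; percent activity remaining relative to vehicle control, percent inhibition taken as 100 minus activity remaining.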

[5] = molecular target: T2, Testis-specific serine/threonine-protein kinase 1 (Homo sapiens) (UniProt Q9BXA7); test: Inhibition of human recombinant TSSK1 at 15 nM in presence of ATP by radiometric assay relative to control
T2 sequence (whole entry): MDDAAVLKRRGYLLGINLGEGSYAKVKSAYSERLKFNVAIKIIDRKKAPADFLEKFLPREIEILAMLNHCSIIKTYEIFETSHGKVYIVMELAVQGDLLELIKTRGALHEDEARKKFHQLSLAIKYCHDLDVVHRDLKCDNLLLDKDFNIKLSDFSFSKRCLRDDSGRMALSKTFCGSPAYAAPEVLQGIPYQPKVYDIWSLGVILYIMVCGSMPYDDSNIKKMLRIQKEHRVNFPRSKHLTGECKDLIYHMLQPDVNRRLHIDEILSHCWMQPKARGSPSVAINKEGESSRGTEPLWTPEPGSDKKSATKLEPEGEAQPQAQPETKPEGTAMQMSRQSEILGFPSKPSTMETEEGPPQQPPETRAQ

[6] = molecular target: Fibroblast growth factor receptor 4 (Homo sapiens) (UniProt P22455); test: Inhibition of human recombinant FGFR4 at 500 nM related to control ULK1
Fibroblast growth factor receptor 4 (Homo sapiens), sequence (P22455 22-802 limits assumed): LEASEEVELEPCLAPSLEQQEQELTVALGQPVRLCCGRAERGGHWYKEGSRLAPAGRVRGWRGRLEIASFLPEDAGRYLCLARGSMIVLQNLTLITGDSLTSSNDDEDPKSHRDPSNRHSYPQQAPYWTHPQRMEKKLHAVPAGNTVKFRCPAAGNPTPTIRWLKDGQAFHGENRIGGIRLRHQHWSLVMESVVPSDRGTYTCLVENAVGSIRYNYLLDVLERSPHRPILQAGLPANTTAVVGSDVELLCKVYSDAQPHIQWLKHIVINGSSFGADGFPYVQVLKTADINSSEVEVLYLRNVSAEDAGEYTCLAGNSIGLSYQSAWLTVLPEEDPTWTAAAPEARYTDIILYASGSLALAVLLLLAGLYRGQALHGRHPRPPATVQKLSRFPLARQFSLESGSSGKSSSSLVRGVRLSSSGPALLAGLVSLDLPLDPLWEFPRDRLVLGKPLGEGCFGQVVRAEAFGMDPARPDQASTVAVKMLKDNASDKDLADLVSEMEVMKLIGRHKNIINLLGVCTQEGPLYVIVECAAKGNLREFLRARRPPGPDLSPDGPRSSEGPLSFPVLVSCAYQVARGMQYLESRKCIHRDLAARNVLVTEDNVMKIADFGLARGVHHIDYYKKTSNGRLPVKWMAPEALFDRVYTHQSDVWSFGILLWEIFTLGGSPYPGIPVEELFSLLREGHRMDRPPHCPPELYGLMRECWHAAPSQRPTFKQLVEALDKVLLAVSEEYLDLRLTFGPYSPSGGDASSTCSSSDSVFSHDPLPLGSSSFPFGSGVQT

[7] = molecular target: T3, Dual specificity tyrosine-phosphorylation-regulated kinase 3 (Homo sapiens) (UniProt O43781); test: Inhibition of human recombinant DYRK3 at 500 nM in presence of ATP by radiometric assay relative to control
T3 sequence (whole entry): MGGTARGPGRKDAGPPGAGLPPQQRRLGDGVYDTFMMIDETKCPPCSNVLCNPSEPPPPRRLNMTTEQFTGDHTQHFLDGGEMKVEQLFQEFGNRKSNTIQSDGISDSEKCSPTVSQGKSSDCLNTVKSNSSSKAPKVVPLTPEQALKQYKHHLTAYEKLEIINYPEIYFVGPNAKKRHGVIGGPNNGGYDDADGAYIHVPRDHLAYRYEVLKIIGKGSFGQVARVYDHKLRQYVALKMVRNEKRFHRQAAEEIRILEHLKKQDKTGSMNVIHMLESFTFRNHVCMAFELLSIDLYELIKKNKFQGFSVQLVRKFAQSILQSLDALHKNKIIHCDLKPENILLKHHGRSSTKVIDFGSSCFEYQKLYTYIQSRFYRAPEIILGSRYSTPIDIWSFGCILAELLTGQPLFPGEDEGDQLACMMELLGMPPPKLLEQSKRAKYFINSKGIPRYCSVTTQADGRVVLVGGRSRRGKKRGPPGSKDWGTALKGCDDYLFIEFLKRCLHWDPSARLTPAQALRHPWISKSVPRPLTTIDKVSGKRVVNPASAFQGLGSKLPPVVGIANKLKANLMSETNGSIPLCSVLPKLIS

[8] = molecular target: T4, Serine/threonine-protein kinase Nek3 (Homo sapiens) (UniProt P51956); test: Inhibition of human recombinant NEK3 at 500 nM related to control ULK1
T4 sequence (whole entry): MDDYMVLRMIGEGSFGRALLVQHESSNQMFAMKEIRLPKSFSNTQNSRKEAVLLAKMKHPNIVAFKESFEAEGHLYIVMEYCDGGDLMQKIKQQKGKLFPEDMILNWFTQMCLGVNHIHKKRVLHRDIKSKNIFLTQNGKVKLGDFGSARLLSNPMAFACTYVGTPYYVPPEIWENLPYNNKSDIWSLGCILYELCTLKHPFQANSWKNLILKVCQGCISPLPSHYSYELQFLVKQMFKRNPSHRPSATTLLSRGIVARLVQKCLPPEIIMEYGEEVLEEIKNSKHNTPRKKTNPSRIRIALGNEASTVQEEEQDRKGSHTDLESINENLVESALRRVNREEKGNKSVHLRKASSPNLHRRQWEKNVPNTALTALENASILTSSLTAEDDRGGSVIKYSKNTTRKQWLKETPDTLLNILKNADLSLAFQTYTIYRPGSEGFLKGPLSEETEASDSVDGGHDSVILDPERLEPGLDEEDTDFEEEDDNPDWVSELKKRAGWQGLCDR

[9] = molecular target: Serine/threonine-protein kinase Nek7 (Homo sapiens) (UniProt Q8TDX7); test: Inhibition of human recombinant NEK7 at 500 nM related to control ULK1
Serine/threonine-protein kinase Nek7 (Homo sapiens), sequence (Q8TDX7 whole entry, looked up): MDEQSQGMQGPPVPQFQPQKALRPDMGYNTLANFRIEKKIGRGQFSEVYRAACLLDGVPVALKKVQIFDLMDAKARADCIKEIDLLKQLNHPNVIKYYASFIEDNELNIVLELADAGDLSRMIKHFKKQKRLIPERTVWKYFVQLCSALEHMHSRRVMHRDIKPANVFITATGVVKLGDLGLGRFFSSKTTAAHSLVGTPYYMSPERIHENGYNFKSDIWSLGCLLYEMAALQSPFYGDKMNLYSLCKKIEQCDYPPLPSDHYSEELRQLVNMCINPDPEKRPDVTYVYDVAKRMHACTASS

[10] = molecular target: Serine/threonine-protein kinase SIK2 (Homo sapiens) (UniProt Q9H0K1); test: Inhibition of human recombinant QIK at 500 nM in presence of ATP by radiometric assay relative to control
[11] = molecular target: Tyrosine-protein kinase BTK (Homo sapiens) (UniProt Q06187); test: Inhibition of human recombinant BTK at 500 nM related to control ULK1
Tyrosine-protein kinase BTK (Homo sapiens), sequence (Q06187 whole entry): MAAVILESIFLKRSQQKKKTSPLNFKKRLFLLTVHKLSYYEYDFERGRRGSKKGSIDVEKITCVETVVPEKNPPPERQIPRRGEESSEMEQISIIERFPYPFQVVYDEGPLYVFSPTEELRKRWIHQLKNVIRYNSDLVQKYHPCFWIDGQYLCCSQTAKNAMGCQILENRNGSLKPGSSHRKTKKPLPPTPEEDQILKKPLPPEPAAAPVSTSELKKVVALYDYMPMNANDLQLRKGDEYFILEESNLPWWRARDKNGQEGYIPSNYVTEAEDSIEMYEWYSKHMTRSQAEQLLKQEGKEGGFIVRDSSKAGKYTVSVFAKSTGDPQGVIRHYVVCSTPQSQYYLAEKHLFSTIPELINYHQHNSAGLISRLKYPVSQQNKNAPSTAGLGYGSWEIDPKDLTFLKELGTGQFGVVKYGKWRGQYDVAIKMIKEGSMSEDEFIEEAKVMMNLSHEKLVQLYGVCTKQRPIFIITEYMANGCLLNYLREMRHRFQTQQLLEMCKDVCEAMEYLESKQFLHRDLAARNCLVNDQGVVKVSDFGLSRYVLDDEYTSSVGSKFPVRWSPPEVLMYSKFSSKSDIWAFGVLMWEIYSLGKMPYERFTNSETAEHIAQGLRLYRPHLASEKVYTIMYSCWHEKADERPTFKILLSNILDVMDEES

[12] = molecular target: T5, Testis-specific serine/threonine-protein kinase 2 (Homo sapiens) (UniProt Q96PF2); test: Inhibition of human recombinant TSSK2 at 500 nM in presence of ATP by radiometric assay relative to control
T5 sequence (whole entry): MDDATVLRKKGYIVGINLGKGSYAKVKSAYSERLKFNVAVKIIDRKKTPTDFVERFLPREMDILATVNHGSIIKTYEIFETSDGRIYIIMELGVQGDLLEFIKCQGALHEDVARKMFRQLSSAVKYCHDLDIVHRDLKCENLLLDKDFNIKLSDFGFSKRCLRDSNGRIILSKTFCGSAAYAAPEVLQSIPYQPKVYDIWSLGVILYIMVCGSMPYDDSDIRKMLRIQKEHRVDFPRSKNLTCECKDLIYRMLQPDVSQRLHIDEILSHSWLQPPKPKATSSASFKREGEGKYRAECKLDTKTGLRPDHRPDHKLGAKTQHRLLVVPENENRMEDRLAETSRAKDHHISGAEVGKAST

Ephrin type-A receptor 5 (Homo sapiens), sequence (P54756 whole entry): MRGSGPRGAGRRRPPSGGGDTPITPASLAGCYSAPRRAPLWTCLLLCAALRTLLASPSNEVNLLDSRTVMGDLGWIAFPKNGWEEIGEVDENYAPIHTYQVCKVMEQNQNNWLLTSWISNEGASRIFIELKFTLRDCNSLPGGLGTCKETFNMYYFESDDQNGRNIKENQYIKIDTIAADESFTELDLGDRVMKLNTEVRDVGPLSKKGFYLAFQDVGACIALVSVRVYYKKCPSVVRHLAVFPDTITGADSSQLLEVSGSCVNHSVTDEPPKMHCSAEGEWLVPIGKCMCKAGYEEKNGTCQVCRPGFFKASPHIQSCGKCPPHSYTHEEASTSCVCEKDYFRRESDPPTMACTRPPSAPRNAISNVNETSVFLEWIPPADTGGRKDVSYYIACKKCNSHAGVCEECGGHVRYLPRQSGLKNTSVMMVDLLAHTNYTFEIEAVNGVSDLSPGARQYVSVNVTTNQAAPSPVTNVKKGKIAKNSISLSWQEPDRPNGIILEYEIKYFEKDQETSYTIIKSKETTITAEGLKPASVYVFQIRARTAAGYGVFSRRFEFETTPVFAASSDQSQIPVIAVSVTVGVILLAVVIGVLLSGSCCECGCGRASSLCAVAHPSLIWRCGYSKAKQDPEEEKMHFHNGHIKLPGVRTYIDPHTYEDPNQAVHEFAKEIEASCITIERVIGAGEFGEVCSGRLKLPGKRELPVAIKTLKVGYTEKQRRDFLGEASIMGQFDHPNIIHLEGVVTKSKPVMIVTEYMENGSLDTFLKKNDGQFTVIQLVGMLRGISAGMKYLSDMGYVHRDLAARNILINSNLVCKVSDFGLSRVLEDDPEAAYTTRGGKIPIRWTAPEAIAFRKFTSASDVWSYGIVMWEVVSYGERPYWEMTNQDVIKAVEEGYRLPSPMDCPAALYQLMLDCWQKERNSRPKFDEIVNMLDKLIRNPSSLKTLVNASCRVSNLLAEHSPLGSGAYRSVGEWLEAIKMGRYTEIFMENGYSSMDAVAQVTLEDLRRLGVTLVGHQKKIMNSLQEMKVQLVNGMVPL

O=C(N[C@@H](C1CC1)C(F)(F)F)c1cc(-c2cnn3cc(-c4ccc(F)cc4)cnc23)cs1
fold change (FC) [1]: 0

CC(C)[C@H](NC(=O)c1cc(-c2cnn3cc(-c4ccc(OCCN5CCCCC5)cc4)cnc23)cs1)C(F)(F)F
fold change (FC) [2]: 0 | inhibition [3]: 14% | inhibition [4]: 0% | inhibition [5]: 23%

CNC(=O)c1ccccc1Oc1nc(Nc2cc(OC)c(OC)c(OC)c2)ncc1Br
fold change (FC) [6]: 0.14 | inhibition [7]: 0% | fold change (FC) [8]: 0.09 | fold change (FC) [9]: 0 | inhibition [10]: 0% | fold change (FC) [11]: 0 | inhibition [12]: 2%
